Data as given in the RNAGym collection of RNA variant scans (doi:10.1002/anie.201605470).

B1: Osa-1-4 twister ribozyme (parent)
chain: CCGCCUAACACUGCCAAUGCCGGUCCCAAGCCCGGAUAAAAGUGGAGGGGGCGG

Variants of: B1
Assay: self-cleavage, relative activity (ratio to wild type); higher = more cleavage; co-transcriptional
Summary of the method: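 Relative activity is the fraction cleaved divided by that of the wild-type ribozyme. The library came from a DNA template for a 54-nucleotide Oryza sativa twister ribozyme, doped at the 48 positions downstream of the cleavage site with 97 % wild-type base and 1 % of each other base. After 2 h of in vitro transcription at 37 °C with co-transcriptional self-cleavage, the RNA was reverse-transcribed with a template-switching oligonucleotide, amplified by PCR and deep-sequenced, and reads with or without upstream sequence gave the cleavage status.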
With CCGCCUAACACUGCCAAUGCCGGUCCCAAGCCCGGAUAAAUGUGGAAGGGGCGG [A41U G47A] the self-cleavage was 0.27. With CCGCCUAACACUGCCAAUGCCGGUCCCAAGCCCGGAUAAAUGUGGACGGGGCGG [A41U G47C] the self-cleavage was 0.11. For CCGCCUAACACUGCCAAUGCCGGUCCCAAGCCCGGAUAAAUGUGGAUGGGGCGG [A41U G47U], the self-cleavage was 0.25. Work on CCGCCUAACACUGCCAAUGCCGGUCCCAAGCCCGGAUAAAUGUGGAGAGGGCGG [A41U G48A] yielded a self-cleavage of 0.09. In the case of CCGCCUAACACUGCCAAUGCCGGUCCCAAGCCCGGAUAAAUGUGGAGCGGGCGG [A41U G48C], the self-cleavage is reported as 0.1. Variant CCGCCUAACACUGCCAAUGCCGGUCCCAAGCCCGGAUAAAUGUGGAGUGGGCGG [A41U G48U] has a self-cleavage of 0.07. In the case of CCGCCUAACACUGCCAAUGCCGGUCCCAAGCCCGGAUAAAUGUGGAGGAGGCGG [A41U G49A], the self-cleavage is reported as 0.14. Work on CCGCCUAACACUGCCAAUGCCGGUCCCAAGCCCGGAUAAAUGUGGAGGCGGCGG [A41U G49C] yielded a self-cleavage of 0.07. CCGCCUAACACUGCCAAUGCCGGUCCCAAGCCCGGAUAAAUGUGGAGGUGGCGG [A41U G49U] showed a self-cleavage of 0.13. Variant CCGCCUAACACUGCCAAUGCCGGUCCCAAGCCCGGAUAAAUGUGGAGGGAGCGG [A41U G50A] has a self-cleavage of 0.6. With CCGCCUAACACUGCCAAUGCCGGUCCCAAGCCCGGAUAAAUGUGGAGGGCGCGG [A41U G50C] the self-cleavage was 0.99. CCGCCUAACACUGCCAAUGCCGGUCCCAAGCCCGGAUAAAUGUGGAGGGUGCGG [A41U G50U] showed a self-cleavage of 1.03. In the case of CCGCCUAACACUGCCAAUGCCGGUCCCAAGCCCGGAUAAAUGUGGAGGGGACGG [A41U G51A], the self-cleavage is reported as 0.59. In the case of CCGCCUAACACUGCCAAUGCCGGUCCCAAGCCCGGAUAAAUGUGGAGGGGCCGG [A41U G51C], the self-cleavage is reported as 0.1. Work on CCGCCUAACACUGCCAAUGCCGGUCCCAAGCCCGGAUAAAUGUGGAGGGGUCGG [A41U G51U] yielded a self-cleavage of 0.26. CCGCCUAACACUGCCAAUGCCGGUCCCAAGCCCGGAUAAAUGUGGAGGGGGCAG [A41U G53A] gave a self-cleavage of 0.89. With CCGCCUAACACUGCCAAUGCCGGUCCCAAGCCCGGAUAAAUGUGGAGGGGGCCG [A41U G53C] the self-cleavage was 0.11. For CCGCCUAACACUGCCAAUGCCGGUCCCAAGCCCGGAUAAAUGUGGAGGGGGCUG [A41U G53U], the self-cleavage was 0.36. In the case of CCGCCUAACACUGCCAAUGCCGGUCCCAAGCCCGGAUAAAUGUGGAGGGGGCGA [A41U G54A], the self-cleavage is reported as 0.98. In the case of CCGCCUAACACUGCCAAUGCCGGUCCCAAGCCCGGAUAAAUGUGGAGGGGGCGC [A41U G54C], the self-cleavage is reported as 0.93. CCGCCUAACACUGCCAAUGCCGGUCCCAAGCCCGGAUAAAUGUGGAGGGGGCGU [A41U G54U] showed a self-cleavage of 0.99. CCGCCUAACACAGCCAAUGCCGGUCCCAAGCCCGGAUAAAUGUGGAGGGGGCGG [A41U U12A] showed a self-cleavage of 1.05. CCGCCUAACACCGCCAAUGCCGGUCCCAAGCCCGGAUAAAUGUGGAGGGGGCGG [A41U U12C] showed a self-cleavage of 0.91. Variant CCGCCUAACACGGCCAAUGCCGGUCCCAAGCCCGGAUAAAUGUGGAGGGGGCGG [A41U U12G] has a self-cleavage of 0.69. CCGCCUAACACUGCCAAAGCCGGUCCCAAGCCCGGAUAAAUGUGGAGGGGGCGG [A41U U18A] gave a self-cleavage of 0.92. For CCGCCUAACACUGCCAACGCCGGUCCCAAGCCCGGAUAAAUGUGGAGGGGGCGG [A41U U18C], the self-cleavage was 0.93. CCGCCUAACACUGCCAAGGCCGGUCCCAAGCCCGGAUAAAUGUGGAGGGGGCGG [A41U U18G] showed a self-cleavage of 0.86. For CCGCCUAACACUGCCAAUGCCGGACCCAAGCCCGGAUAAAUGUGGAGGGGGCGG [A41U U24A], the self-cleavage was 0.22. In the case of CCGCCUAACACUGCCAAUGCCGGCCCCAAGCCCGGAUAAAUGUGGAGGGGGCGG [A41U U24C], the self-cleavage is reported as 0.27. Variant CCGCCUAACACUGCCAAUGCCGGGCCCAAGCCCGGAUAAAUGUGGAGGGGGCGG [A41U U24G] has a self-cleavage of 0.02. CCGCCUAACACUGCCAAUGCCGGUCCCAAGCCCGGAAAAAUGUGGAGGGGGCGG [A41U U37A] showed a self-cleavage of 0.98. For CCGCCUAACACUGCCAAUGCCGGUCCCAAGCCCGGACAAAUGUGGAGGGGGCGG [A41U U37C], the self-cleavage was 1.03. CCGCCUAACACUGCCAAUGCCGGUCCCAAGCCCGGAGAAAUGUGGAGGGGGCGG [A41U U37G] gave a self-cleavage of 1.02. For CCGCCUAACACUGCCAAUGCCGGUCCCAAGCCCGGAUAAAUGAGGAGGGGGCGG [A41U U43A], the self-cleavage was 0.81. With CCGCCUAACACUGCCAAUGCCGGUCCCAAGCCCGGAUAAAUGCGGAGGGGGCGG [A41U U43C] the self-cleavage was 0.33. For CCGCCUAACACUGCCAAUGCCGGUCCCAAGCCCGGAUAAAUGGGGAGGGGGCGG [A41U U43G], the self-cleavage was 0.32. CCGCCUAACACUGCCAAUGCCGGUCCCAAGCCCGGAUAAAAAUGGAGGGGGCGG [G42A] gave a self-cleavage of 0.84. CCGCCUAACACUGCCAAUGCCGGUCCCAAGCCCGGAUAAAAAUAGAGGGGGCGG [G42A G44A] showed a self-cleavage of 0.5. Work on CCGCCUAACACUGCCAAUGCCGGUCCCAAGCCCGGAUAAAAAUCGAGGGGGCGG [G42A G44C] yielded a self-cleavage of 0.57. CCGCCUAACACUGCCAAUGCCGGUCCCAAGCCCGGAUAAAAAUUGAGGGGGCGG [G42A G44U] gave a self-cleavage of 0.31. Work on CCGCCUAACACUGCCAAUGCCGGUCCCAAGCCCGGAUAAAAAUGAAGGGGGCGG [G42A G45A] yielded a self-cleavage of 0.08. For CCGCCUAACACUGCCAAUGCCGGUCCCAAGCCCGGAUAAAAAUGCAGGGGGCGG [G42A G45C], the self-cleavage was 0.05. Work on CCGCCUAACACUGCCAAUGCCGGUCCCAAGCCCGGAUAAAAAUGUAGGGGGCGG [G42A G45U] yielded a self-cleavage of 0.05. Variant CCGCCUAACACUGCCAAUGCCGGUCCCAAGCCCGGAUAAAAAUGGAAGGGGCGG [G42A G47A] has a self-cleavage of 0.08. Work on CCGCCUAACACUGCCAAUGCCGGUCCCAAGCCCGGAUAAAAAUGGACGGGGCGG [G42A G47C] yielded a self-cleavage of 0.07. In the case of CCGCCUAACACUGCCAAUGCCGGUCCCAAGCCCGGAUAAAAAUGGAUGGGGCGG [G42A G47U], the self-cleavage is reported as 0.07. Variant CCGCCUAACACUGCCAAUGCCGGUCCCAAGCCCGGAUAAAAAUGGAGAGGGCGG [G42A G48A] has a self-cleavage of 0.06. CCGCCUAACACUGCCAAUGCCGGUCCCAAGCCCGGAUAAAAAUGGAGCGGGCGG [G42A G48C] gave a self-cleavage of 0.06.
